Active and inactive are the calls of the source. The calls are words filed in the database; no cut-off is given here.
Columns and labels:
Assay type in all cases: functional, cell-based
P2Y purinoceptor 6 [1] = target: T1, P2Y purinoceptor 6 (Homo sapiens, UniProt Q15077); assay: Agonist activity at human recombinant P2Y6 receptor expressed in 1321N1 cells assessed as PLC-mediated [3H]IP production relative to UDP
In short: (§1)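 Stable 1321N1 astrocytoma line expressing human P2Y6, grown to confluence and labelled 12 h in serum-free, inositol-free DMEM with 0.4 μCi myo-[3H]inositol. Agonists were added in Hepes pH 7.3 with LiCl for 20 min at 37 °C. The reaction was stopped with ice-cold 50 mM formic acid, neutralised with NH4OH, and [3H]inositol phosphates separated on Dowex AG 1-X8. EC50 came from four-parameter logistic fits; ratio to UDP EC50. Triplicates, ≥3 experiments.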

P2Y purinoceptor 4 [2] = target: T2, P2Y purinoceptor 4 (Homo sapiens, UniProt P51582); assay: Agonist activity at human recombinant P2Y4 receptor expressed in 1321N1 cells assessed as PLC-mediated [3H]IP production relative to UTP
T2 sequence (P51582 whole entry): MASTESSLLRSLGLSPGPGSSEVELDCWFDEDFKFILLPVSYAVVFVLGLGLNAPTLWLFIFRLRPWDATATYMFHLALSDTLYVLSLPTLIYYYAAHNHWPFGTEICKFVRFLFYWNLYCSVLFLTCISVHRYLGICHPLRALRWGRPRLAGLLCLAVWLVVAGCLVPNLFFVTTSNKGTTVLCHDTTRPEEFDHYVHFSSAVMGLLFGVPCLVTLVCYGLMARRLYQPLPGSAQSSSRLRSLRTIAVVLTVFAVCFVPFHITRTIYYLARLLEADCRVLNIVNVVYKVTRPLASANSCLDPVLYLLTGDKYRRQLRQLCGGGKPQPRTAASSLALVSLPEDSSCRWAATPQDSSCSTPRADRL

P2Y purinoceptor 2 [3] = target: T3, P2Y purinoceptor 2 (Homo sapiens, UniProt P41231); assay: Agonist activity at human recombinant P2Y2 receptor expressed in 1321N1 cells assessed as PLC-mediated [3H]IP production relative to UTP
T3 sequence (P41231 whole entry): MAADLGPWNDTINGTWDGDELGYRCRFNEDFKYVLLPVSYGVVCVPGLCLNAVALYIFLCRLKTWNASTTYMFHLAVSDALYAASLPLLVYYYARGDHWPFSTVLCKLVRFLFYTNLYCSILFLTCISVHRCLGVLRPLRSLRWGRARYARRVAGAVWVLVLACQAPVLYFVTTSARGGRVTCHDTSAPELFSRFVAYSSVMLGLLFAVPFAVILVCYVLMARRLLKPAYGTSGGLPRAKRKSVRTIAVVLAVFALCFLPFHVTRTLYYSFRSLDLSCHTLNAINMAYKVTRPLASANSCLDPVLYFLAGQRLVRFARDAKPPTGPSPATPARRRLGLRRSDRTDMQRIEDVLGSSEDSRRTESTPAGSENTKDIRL

P2Y purinoceptor 6 [4] = target: T1, P2Y purinoceptor 6; assay: Agonist activity at human recombinant P2Y6 receptor expressed in 1321N1 cells assessed as PLC-mediated [3H]IP production; in short: as §1
P2Y purinoceptor 4 [5] = target: T2, P2Y purinoceptor 4; assay: Agonist activity at human recombinant P2Y4 receptor expressed in 1321N1 cells assessed as PLC-mediated [3H]IP production relative to UTP at 10 uM
P2Y purinoceptor 6 [6] = target: T1, P2Y purinoceptor 6; assay: Agonist activity at human recombinant P2Y6 receptor expressed in 1321N1 cells assessed as PLC-mediated [3H]IP production at 10 uM realtive to UDP
In short: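 Human P2Y6 in 1321N1 cells prelabelled with myo-[3H]inositol, then exposed to agonist at 10 μM in Hepes pH 7.3 with LiCl for 20 min at 37 °C. [3H]inositol phosphates were isolated by Dowex anion exchange. Response is expressed as % of the effect of a maximally effective UDP concentration in the same experiment.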

P2Y purinoceptor 4 [7] = target: T2, P2Y purinoceptor 4; assay: Agonist activity at human recombinant P2Y4 receptor expressed in 1321N1 cells assessed as PLC-mediated [3H]IP production
P2Y purinoceptor 2 [8] = target: T3, P2Y purinoceptor 2; assay: Agonist activity at human recombinant P2Y2 receptor expressed in 1321N1 cells assessed as PLC-mediated [3H]IP production

T1 sequence (Q15077 whole entry): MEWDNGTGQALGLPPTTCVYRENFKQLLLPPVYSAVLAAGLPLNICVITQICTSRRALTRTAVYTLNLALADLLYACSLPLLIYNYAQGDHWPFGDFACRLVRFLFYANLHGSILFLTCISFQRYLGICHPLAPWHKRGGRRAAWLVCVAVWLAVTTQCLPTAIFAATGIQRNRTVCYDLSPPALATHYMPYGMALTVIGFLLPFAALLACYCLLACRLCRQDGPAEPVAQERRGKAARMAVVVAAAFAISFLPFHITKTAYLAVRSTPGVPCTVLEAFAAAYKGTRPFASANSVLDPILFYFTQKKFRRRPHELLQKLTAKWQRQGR

`O=c1ccn([C@@H]2C3C[C@@]3(COP(=O)(O)OP(=O)(O)O)[C@@H](O)[C@H]2O)c(=O)[nH]1` (some centres undefined) was tested, and the Ratio EC50 (P2Y purinoceptor 6 [1]) was > 7000, the Ratio EC50 (P2Y purinoceptor 4 [2]) was 1.7 and the Ratio EC50 (P2Y purinoceptor 2 [3]) was 2.

`O=c1ccn([C@@H]2O[C@H](COP(=O)(O)OP(=O)(O)O)[C@@H](O)[C@H]2O)c(=O)[nH]1` [URIDINE_DIPHOSPHATE] gave an EC50 (P2Y purinoceptor 6 [4]) of 13 nM.

For `Nc1ncnc2c1ncn2[C@@H]1O[C@H](COP(=O)(O)OP(=O)(O)O)[C@@H](O)[C@H]1O` [ADENOSINE DIPHOSPHATE], the Activity (P2Y purinoceptor 4 [5]) was “inactive”, the EC50 (P2Y purinoceptor 6 [4]) was 65000 nM and the Ratio EC50 (P2Y purinoceptor 6 [1]) was > 7000. It also gave a Ratio EC50 (P2Y purinoceptor 2 [3]) of 1.7.

For `[N-]=[N+]=N[C@@H]1[C@H](O)[C@@H](COP(=O)(O)OP(=O)(O)O)O[C@H]1n1ccc(=O)[nH]c1=O`, the EC50 (P2Y purinoceptor 6 [4]) was 1500 nM, the Ratio EC50 (P2Y purinoceptor 6 [1]) was 120 and the Ratio EC50 (P2Y purinoceptor 4 [2]) was 15. For the same compound, the Ratio EC50 (P2Y purinoceptor 2 [3]) was 100.

`C=CCSc1ccn([C@@H]2O[C@H](COP(=O)(O)OP(=O)(O)O)[C@@H](O)[C@H]2O)c(=O)n1` showed an EC50 (P2Y purinoceptor 6 [4]) of 560 nM.

With `O=c1nc(SCc2ccccc2)ccn1[C@@H]1O[C@H](COP(=O)(O)OP(=O)(O)OC[C@H]2O[C@@H](n3ccc(SCc4ccccc4)nc3=O)[C@H](O)[C@@H]2O)[C@@H](O)[C@H]1O` the Efficacy (P2Y purinoceptor 6 [6]) was < 50%.

Work on `O=c1[nH]c(=O)n([C@@H]2O[C@H](COP(=O)(O)OP(=O)(O)O)[C@@H](O)[C@H]2O)cc1I` yielded an EC50 (P2Y purinoceptor 6 [4]) of 15 nM, a Ratio EC50 (P2Y purinoceptor 6 [1]) of 1.1 and a Ratio EC50 (P2Y purinoceptor 4 [2]) of 55. The Ratio EC50 (P2Y purinoceptor 2 [3]) was 17.

For `O=c1nc(SCc2ccccc2)ccn1[C@@H]1O[C@H](COP(=O)(O)OP(=O)(O)O)[C@@H](O)[C@H]1O`, the EC50 (P2Y purinoceptor 6 [4]) was 800 nM.

`NC(=O)CSc1ccn([C@@H]2O[C@H](COP(=O)(O)OP(=O)(O)O)[C@@H](O)[C@H]2O)c(=O)n1` was tested, and the EC50 (P2Y purinoceptor 6 [4]) was 18000 nM.

With `O=C(O)CCSc1ccn([C@@H]2O[C@H](COP(=O)(O)OP(=O)(O)O)[C@@H](O)[C@H]2O)c(=O)n1` the EC50 (P2Y purinoceptor 6 [4]) was 1100 nM.

With `CCSc1ccn([C@@H]2O[C@H](COP(=O)(O)OP(=O)(O)OC[C@H]3O[C@@H](n4ccc(SCC)nc4=O)[C@H](O)[C@@H]3O)[C@@H](O)[C@H]2O)c(=O)n1` the Efficacy (P2Y purinoceptor 6 [6]) was < 50%.

Work on `O=c1ccn([C@@H]2O[C@H](COP(=O)(O)OP(=O)(O)O)C[C@H]2O)c(=O)[nH]1` yielded an EC50 (P2Y purinoceptor 4 [7]) of 3100 nM, an EC50 (P2Y purinoceptor 6 [4]) of 2500 nM and an EC50 (P2Y purinoceptor 2 [8]) of 810 nM. It also gave a Ratio EC50 (P2Y purinoceptor 6 [1]) of 190, a Ratio EC50 (P2Y purinoceptor 4 [2]) of 42 and a Ratio EC50 (P2Y purinoceptor 2 [3]) of 17.

In the case of `O=c1ccn([C@@H]2O[C@H](COP(=O)(O)OP(=O)(O)O)[C@@H](O)[C@H]2O)c(=S)[nH]1`, the EC50 (P2Y purinoceptor 6 [4]) is reported as 60 nM, the Ratio EC50 (P2Y purinoceptor 6 [1]) is reported as 4 and the Ratio EC50 (P2Y purinoceptor 4 [2]) is reported as 4.8. For the same compound, the Ratio EC50 (P2Y purinoceptor 2 [3]) was 0.71.

`O=c1ccn([C@@H]2O[C@@]3(COP(=O)(O)OP(=O)(O)O)C[C@H]3[C@H]2O)c(=O)[nH]1` showed an EC50 (P2Y purinoceptor 6 [4]) of 3500 nM.

Work on `Cn1c(=O)ccn([C@@H]2O[C@H](COP(=O)(O)OP(=O)(O)O)[C@@H](O)[C@H]2O)c1=O` yielded an EC50 (P2Y purinoceptor 6 [4]) of 3300 nM, a Ratio EC50 (P2Y purinoceptor 6 [1]) of 250 and a Ratio EC50 (P2Y purinoceptor 4 [2]) of 47. For the same compound, the Ratio EC50 (P2Y purinoceptor 2 [3]) was 24.

`O=c1ccn([C@@H]2O[C@H](COP(=O)(O)OP(=O)(O)O)[C@@H](O)[C@@H]2F)c(=O)[nH]1` was tested, and the EC50 (P2Y purinoceptor 6 [4]) was 5500 nM, the Ratio EC50 (P2Y purinoceptor 6 [1]) was 420 and the Ratio EC50 (P2Y purinoceptor 4 [2]) was 7.1. For the same compound, the Ratio EC50 (P2Y purinoceptor 2 [3]) was 11.

With `N[C@@H]1[C@H](O)[C@@H](COP(=O)(O)OP(=O)(O)O)O[C@H]1n1ccc(=O)[nH]c1=O` the EC50 (P2Y purinoceptor 6 [4]) was 3900 nM, the Ratio EC50 (P2Y purinoceptor 6 [1]) was 300 and the Ratio EC50 (P2Y purinoceptor 4 [2]) was 16. The Ratio EC50 (P2Y purinoceptor 2 [3]) was 1.3.

`CCCCCCSc1ccn([C@@H]2O[C@H](COP(=O)(O)OP(=O)(O)O)[C@@H](O)[C@H]2O)c(=O)n1` showed an EC50 (P2Y purinoceptor 6 [4]) of 4900 nM.

For `O=C(O)CSc1ccn([C@@H]2O[C@H](COP(=O)(O)OP(=O)(O)O)[C@@H](O)[C@H]2O)c(=O)n1`, the EC50 (P2Y purinoceptor 6 [4]) was 1700 nM.

Compound `Nc1nc2c(ncn2[C@@H]2O[C@H](COP(=O)(O)OP(=O)(O)O)[C@@H](O)[C@H]2O)c(=O)[nH]1` has an EC50 (P2Y purinoceptor 6 [4]) of 45000 nM, a Ratio EC50 (P2Y purinoceptor 6 [1]) of 500 and a Ratio EC50 (P2Y purinoceptor 4 [2]) of 90. The Ratio EC50 (P2Y purinoceptor 2 [3]) was 54.

Compound `O=c1[nH]c(=S)ccn1[C@@H]1O[C@H](COP(=O)(O)OP(=O)(O)O)[C@@H](O)[C@H]1O` has an EC50 (P2Y purinoceptor 6 [4]) of 80 nM, a Ratio EC50 (P2Y purinoceptor 6 [1]) of 6 and a Ratio EC50 (P2Y purinoceptor 4 [2]) of 0.32. For the same compound, the Ratio EC50 (P2Y purinoceptor 2 [3]) was 0.53.

Work on `CSc1ccn([C@@H]2O[C@H](COP(=O)(O)OP(=O)(O)O)[C@@H](O)[C@H]2O)c(=O)n1` yielded an EC50 (P2Y purinoceptor 6 [4]) of 2300 nM.

For `Nc1ccn([C@@H]2O[C@H](COP(=O)(O)OP(=O)(O)O)[C@@H](O)[C@H]2O)c(=O)n1`, the Activity (P2Y purinoceptor 4 [5]) was “inactive”, the EC50 (P2Y purinoceptor 6 [4]) was 88000 nM and the Ratio EC50 (P2Y purinoceptor 6 [1]) was 1000. For the same compound, the Ratio EC50 (P2Y purinoceptor 2 [3]) was 110.

`O=c1ccn([C@@H]2O[C@H](COP(=O)(O)OP(=O)(O)OC[C@H]3O[C@@H](n4ccc(=O)[nH]c4=O)[C@H](O)[C@@H]3O)[C@@H](O)[C@H]2O)c(=O)[nH]1` was tested, and the EC50 (P2Y purinoceptor 6 [4]) was 2300 nM.

In the case of `O=C(O)CCCSc1ccn([C@@H]2O[C@H](COP(=O)(O)OP(=O)(O)O)[C@@H](O)[C@H]2O)c(=O)n1`, the EC50 (P2Y purinoceptor 6 [4]) is reported as 8800 nM.

`O=c1ccn([C@]23CC2[C@H](COP(=O)(O)OP(=O)(O)O)[C@@H](O)C3)c(=O)[nH]1` (some centres undefined) was tested, and the EC50 (P2Y purinoceptor 6 [4]) was 230 nM.

In the case of `CCSc1ccn([C@@H]2O[C@H](COP(=O)(O)OP(=O)(O)O)[C@@H](O)[C@H]2O)c(=O)n1`, the EC50 (P2Y purinoceptor 6 [4]) is reported as 280 nM.

Source: ChEMBL document CHEMBL1149485, “Structure-activity relationships of uridine 5'-diphosphate analogues at the human P2Y6 receptor” (J Med Chem, 2006)
